Measured values gathered from unrelated publications.
Target: Calcium/calmodulin-dependent protein kinase kinase 2 (CAMKK2, Homo sapiens, UniProt Q96RR4)

SMILES	effect on	method	concentration	remaining binding [%]
Cc1cnn2ncc(-c3ccnc(N(C)C)n3)c2c1	binding	–	1 µM	63
C[C@@H](c1cccc(C#N)c1)n1cc(Cl)cc(C(N)=O)c1=N	cell-free assay	competition with immobilised ligand	1 µM	100
COc1cnc(Nc2cccc(S(N)(=O)=O)c2)nc1N1CCN(c2ccccc2)C(=O)C1	binding	competition with immobilised ligand	1 µM	100
C=CC(=O)N1CCC(C(=O)NCC(=O)N2CCN(c3nc(-c4cnc(N)nc4C(F)F)nc(N4CCOCC4)n3)CC2)CC1	binding	competition with immobilised ligand	1 µM	95
O=C(c1ccc(Nc2nccc(-c3cc4ccccc4s3)n2)cc1)N1CCC(N2CCCC2)CC1	binding	competition with immobilised ligand	1 µM	82
CN(C)c1nccc(-c2cnn3ncccc23)n1	binding	–	1 µM	82
O=C(c1ccc(Nc2ncc(Cl)c(-c3ccc(Cl)s3)n2)cc1)N1CCC(N2CCCC2)CC1	binding	competition with immobilised ligand	1 µM	65
Nc1ncc2c(n1)-c1c([nH]c3ccc(C#CC4CC4)cc13)CCCC2	binding	competition with immobilised ligand	1 µM	94
CC1=C(C#N)C(c2ccc3c(c2)c(NC(=O)c2ccccc2C)nn3C)C(C#N)=C(C)N1	cell-free assay	competition with immobilised ligand	1 µM	100
N[C@@H]1CCN(c2nccc(-c3cnn4ncccc34)n2)C1	binding	–	1 µM	100
CO[C@@H](C)c1c(Nc2ccc([C@H](N(C)C(=O)C3CCS(=O)(=O)CC3)C(F)(F)F)cc2)cnc2cc(Cl)nn12	cell-free assay	competition with immobilised ligand	1 µM	80
C[C@@H]1CCN(c2nccc(-c3cnn4ncccc34)n2)C1	binding	–	1 µM	72
Cc1cc(NC(=O)c2cccc(S(F)(F)(F)(F)F)c2)cc(-n2ccn3nc(-c4cccnc4)cc23)c1	cell-free assay	competition with immobilised ligand	1 µM	99.6
c1cnn2ncc(-c3ccnc(N4CCC45COC5)n3)c2c1	binding	–	1 µM	80
O=C(NCC1CCOCC1)c1n[nH]cc1NC(=O)c1c(F)cccc1F	binding	competition with immobilised ligand	1 µM	68
FC(F)(F)Oc1cccc(-c2cnc3ccc(-c4ccncc4)nn23)c1	cell-free assay	competition with immobilised ligand	5 µM	55
CCC(=N\O)/C(C)=C/c1ccc(F)cc1	cell-free assay	competition with immobilised ligand	1 µM	98
COc1cnc(Nc2cccc(S(N)(=O)=O)c2)nc1N1CCN(c2ccccc2)CC1	binding	competition with immobilised ligand	1 µM	92
CC1CCCN1c1nccc(-c2cnn3ncccc23)n1 (centres unmarked)	binding	–	1 µM	100
O=C(O)[C@@H]1[C@@H](Cn2nnc3ccccc3c2=O)CC[C@H]1C(=O)c1ccc(OCCC2CCOCC2)cc1	cell-free assay	competition with immobilised ligand	1 µM	100
